Assay results from different studies.

| Compound | target or system | test | test system | setting | quantity | value |
| --- | --- | --- | --- | --- | --- | --- |
| CCCC[C@@H]1NC(=O)[C@H](Cc2ccc(O)cc2)NC(=O)[C@@H]2CCCN2C(=O)[C@H](CC(=O)O)NC(=O)[C@H](C)NC(=O)[C@H](Cc2ccccc2)NC(=O)[C@@H]2CSCCC(=O)N3CN(CN(C3)C(=O)CCSC[C@@H](C(=O)N[C@@H](CNC(=O)CCOCCOCCOCCOCCOCCn3cc(CCC(=O)N[C@H]4CSCCC(=O)N5CN6CN(C5)C(=O)CCSC[C@H](NC(=O)[C@@H](CC(=O)O)NC(=O)[C@H](Cc5cccc7ccccc57)NC(=O)[C@@H]5CCCN5C4=O)C(=O)N[C@@H](CCSC)C(=O)N[C@@H](CCCCNC(=N)N)C(=O)N[C@@H](CC(=O)O)C(=O)N[C@@H](Cc4c[nH]c5ccccc45)C(=O)N[C@@H](CO)C(=O)N[C@@H]([C@@H](C)O)C(=O)N4CCC[C@H]4C(=O)N4C[C@H](O)C[C@H]4C(=O)N[C@@H](Cc4c[nH]c5ccccc45)C(=O)N[C@H](C(N)=O)CSCCC6=O)nn3)C(N)=O)NC1=O)C(=O)CCSC[C@H](NC(C)=O)C(=O)N[C@@H](CC(C)(C)C)C(=O)N1CCC[C@H]1C(=O)N[C@@H](CCC(=O)O)C(=O)N[C@H](C)C(=O)N1CCC[C@H]1C(=O)N[C@@H](Cc1ccc(O)cc1)C(=O)N2 | – | – | rat, plasma | intravenous, 2 mg/kg | clearance | 0.96 L/h/kg |
| CN[C@H](CC(C)C)C(=O)N[C@H]1C(=O)N[C@@H](CC(N)=O)C(=O)N[C@H]2C(=O)N[C@H]3C(=O)N[C@H](C(=O)N[C@H](C(=O)O)c4cc(O)cc(O)c4-c4cc3ccc4O)[C@H](O)c3ccc(c(Cl)c3)Oc3cc2cc(c3O[C@@H]2O[C@H](CO)[C@@H](O)[C@H](O)[C@H]2O[C@H]2C[C@](C)(N)[C@H](O)[C@H](C)O2)Oc2ccc(cc2Cl)[C@H]1O | – | haemolysis | human | 200 µM, 1 h, pH 7.2 | haemolysis | ≤ 1% |
| [2H]C([2H])([2H])n1cc2cc(Nc3nc(=O)n(Cc4ncn(C)n4)c(=O)n3Cc3cc(F)c(F)cc3F)c(Cl)cc2n1 | – | – | male Sprague-Dawley rat, plasma | intravenous, 5 mg/kg | clearance | 0.0617 L/h/kg |
| COc1cc(Br)c(C=NNc2nc(-c3ccc(F)cc3)cs2)cc1OC | – | haemolysis | human | 10 µM, 30 min, pH 7.4 | haemolysis | 3.06% |
| CCCC[C@@H]1NC(=O)[C@H](Cc2ccc(O)cc2)NC(=O)[C@@H]2CCCN2C(=O)[C@H](CC(=O)O)NC(=O)[C@H](C)NC(=O)[C@H](Cc2ccccc2)NC(=O)[C@@H]2CSCCC(=O)N3CN(CN(C3)C(=O)CCSC[C@H](NC(C)=O)C(=O)N[C@@H](CC(C)(C)C)C(=O)N3CCC[C@H]3C(=O)N[C@@H](CCC(=O)O)C(=O)N[C@H](CCCCNC(=O)CCc3cn(CCOCCOCCOCCN(CCOCCOCCOCCC(=O)N[C@H]4CSCCC(=O)N5CN6CN(C5)C(=O)CCSC[C@H](NC(=O)[C@@H](CC(=O)O)NC(=O)[C@H](Cc5cccc7ccccc57)NC(=O)[C@@H]5CCCN5C4=O)C(=O)N[C@@H](CCSC)C(=O)N[C@@H](CCCCNC(=N)N)C(=O)N[C@@H](CC(=O)O)C(=O)N[C@@H](Cc4c[nH]c5ccccc45)C(=O)N[C@@H](CO)C(=O)N[C@@H]([C@@H](C)O)C(=O)N4CCC[C@H]4C(=O)N4C[C@H](O)C[C@H]4C(=O)N[C@@H](Cc4c[nH]c5ccccc45)C(=O)N[C@H](C(N)=O)CSCCC6=O)CCOCCOCCOCCn4cc(CCC(=O)NCCCC[C@H]5NC(=O)[C@H](CCC(=O)O)NC(=O)[C@@H]6CCCN6C(=O)[C@H](CC(C)(C)C)NC(=O)[C@@H](NC(C)=O)CSCCC(=O)N6CN7CN(C6)C(=O)CCSC[C@H](NC(=O)[C@H](Cc6ccc(O)cc6)NC(=O)[C@@H]6CCCN6C5=O)C(=O)N[C@@H](Cc5ccccc5)C(=O)N[C@@H](C)C(=O)N[C@@H](CC(=O)O)C(=O)N5CCC[C@H]5C(=O)N[C@@H](Cc5ccc(O)cc5)C(=O)N[C@@H](CCCC)C(=O)N[C@H](C(N)=O)CSCCC7=O)nn4)nn3)C(=O)N3CCC[C@H]3C(=O)N[C@@H](Cc3ccc(O)cc3)C(=O)N2)C(=O)CCSC[C@@H](C(N)=O)NC1=O | – | – | rat, plasma | intravenous, 2 mg/kg | clearance | 0.78 L/h/kg |
| CCCCCCCCCCOc1cc2c(O)c(C(=O)OCC)cnc2cc1OCC | HeLa | cell growth or viability | – | 72 h | IC50 | > 100 µM |
| CC[C@H](C)[C@H](N)C(=O)N[C@@H](CC(N)=O)C(=O)N[C@@H](CC(C)C)C(=O)N[C@@H](CCCCN)C(=O)N[C@@H](C)C(=O)N[C@@H](CC(C)C)C(=O)N[C@@H](C)C(=O)N[C@@H](C)C(=O)N[C@@H](CC(C)C)C(=O)N[C@@H](C)C(=O)N[C@@H](CCCCN)C(=O)N[C@@H](CCCCN)C(=O)N[C@H](C(=O)N[C@@H](CC(C)C)C(N)=O)[C@@H](C)CC | – | haemolysis | human | 100 µM | haemolysis | ≤ 15% |
| NC(=O)c1ncn([C@@H]2O[C@H](CO)[C@@H](O)[C@H]2O)n1 | HeLa | cell growth or viability, MTS | – | – | CC50 | > 250 µM |
| Cc1nc(Nc2ccc(NC(=O)c3ccco3)cc2)cc(-n2cccn2)n1 | HeLa | cell growth or viability, MTS | – | – | CC50 | > 100 µM |
| Nc1ncnc2c1ncn2C[C@H](O)CO | HeLa | cell growth or viability, MTS | – | – | CC50 | > 250 µM |
| CC(C)(C)NC(=O)N[C@H](C(=O)N1C[C@H]2[C@@H]([C@H]1C(=O)NC(CC1CCC1)C(=O)C(N)=O)C2(C)C)C(C)(C)C (some centres unmarked) | HCT-8 | cell growth or viability, neutral red | – | 48 h | CC50 | > 100 µM |
